We go through seven compounds from ChEMBL document CHEMBL1134490, “Estradiol-16alpha-carboxylic acid esters as locally active estrogens” (2001).

One assay relates to Ishikawa. In words: Relative stimulation of alkaline phosphatase (AlkP) activity in Ishikawa cells. It is filed as functional, Homo sapiens. The gist of the method: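 Ishikawa cells in phenol red-free medium with charcoal-stripped bovine serum, exposed for 3 days to steroid over at least 6 orders of magnitude of concentration. Cells were freeze-thawed, then given 5 mM p-nitrophenyl phosphate at pH 9.8, read kinetically at 405 nm. RSA = (1/EC50 analogue)/(1/EC50 E2) × 100. At least three experiments in duplicate.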

The test system of assay [1] is esterase (Rattus norvegicus). Briefly: Relative hydrolytic activity against esterase in rat hepatic microsomes. The following applies: Liver.

SMILES strings stand for the structures.

In turn, `C[C@]12CC[C@@H]3c4ccc(O)cc4CC[C@H]3[C@@H]1C[C@@H](CCC(=O)O)[C@@H]2O` had an RSA with Ishikawa of 0. In the assay on Ishikawa, `CCOC(=O)C[C@@H]1C[C@H]2[C@@H]3CCc4cc(O)ccc4[C@H]3CC[C@]2(C)[C@H]1O` registered an RSA of 0.3. Also, the RHA in assay [1] was found to be 700.

`COC(=O)CC[C@@H]1C[C@H]2[C@@H]3CCc4cc(O)ccc4[C@H]3CC[C@]2(C)[C@H]1O` had an RSA in the assay on Ishikawa of 0. Besides, the RHA in assay [1] amounted to 910.

As for `COC(=O)C[C@@H]1C[C@H]2[C@@H]3CCc4cc(O)ccc4[C@H]3CC[C@]2(C)[C@H]1O`, the RSA in the assay with Ishikawa stood at 0.5. This compound returned an RHA in assay [1] of 340. On to `C[C@]12CC[C@@H]3c4ccc(O)cc4CC[C@H]3[C@@H]1C[C@@H](CC(=O)O)[C@@H]2O`, for which the RSA in the assay with Ishikawa is given as 0. On the same count and under the same terms, to `C[C@]12CC[C@@H]3c4ccc(O)cc4CC[C@H]3[C@@H]1CCC2=O` [ESTRONE] belongs 7. On the same count and under the same terms, to `CC(C)OC(=O)[C@@H]1C[C@H]2[C@@H]3CCc4cc(O)ccc4[C@H]3CC[C@]2(C)[C@H]1O` belongs 0.1.
